Data taken from PubChem BioAssay.
Activity calls are given as the source filed them.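 How the source made its calls, unless noted: active means current rise at least 3 SD above the untreated control mean in each of two repeat wells; inactive means the rest.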

Legend:
[1] = target: Potassium voltage-gated channel subfamily KQT member 1 (Homo sapiens) (UniProt P51787); assay: KCNQ1 activators by electrophysiology – IonWorks patch clamp, KCNQ1-CHO cells, orthogonal assay for KCNQ1 potentiator project, confirmation (AID 493184); conditions: automated patch clamp current, at 10 µM
How it was run: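 Read-out: Percent current increase versus pre-compound level | Assay system: CHO cells carrying KCNQ1 | Measured by: Automated perforated-patch electrophysiology | Medium: External bath solution at pH 7.4 | Dosing: One dose, 10 µM final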

[2] = target: Potassium voltage-gated channel subfamily E member 1 (Homo sapiens) + Potassium voltage-gated channel subfamily KQT member 1 (Homo sapiens) (UniProt P15382+P51787); assay: KCNQ1-E1 channel activation – thallium flux, CHO-K1 KCNQ1/E1 cells, selectivity assay for KCNQ1 potentiator project, confirmation (AID 493186;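 active means mean duplicate activation above the buffer control mean plus 5 SD of those controls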); conditions: FluxOR thallium flux, at 10 µM
How it was run: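 Test system: CHO-K1 cells with KCNQ1/E1; dosing: one test concentration; signal: FluxOR Tl+ flux fluorescence, kinetic read; incubation: 90-min dye loading then 20-min compound exposure, both at room temperature; read-out basis: percent of R-L3 effect over buffer; replication: duplicate wells per compound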

Chain of Potassium voltage-gated channel subfamily KQT member 1 (Homo sapiens) (P51787 whole entry, looked up): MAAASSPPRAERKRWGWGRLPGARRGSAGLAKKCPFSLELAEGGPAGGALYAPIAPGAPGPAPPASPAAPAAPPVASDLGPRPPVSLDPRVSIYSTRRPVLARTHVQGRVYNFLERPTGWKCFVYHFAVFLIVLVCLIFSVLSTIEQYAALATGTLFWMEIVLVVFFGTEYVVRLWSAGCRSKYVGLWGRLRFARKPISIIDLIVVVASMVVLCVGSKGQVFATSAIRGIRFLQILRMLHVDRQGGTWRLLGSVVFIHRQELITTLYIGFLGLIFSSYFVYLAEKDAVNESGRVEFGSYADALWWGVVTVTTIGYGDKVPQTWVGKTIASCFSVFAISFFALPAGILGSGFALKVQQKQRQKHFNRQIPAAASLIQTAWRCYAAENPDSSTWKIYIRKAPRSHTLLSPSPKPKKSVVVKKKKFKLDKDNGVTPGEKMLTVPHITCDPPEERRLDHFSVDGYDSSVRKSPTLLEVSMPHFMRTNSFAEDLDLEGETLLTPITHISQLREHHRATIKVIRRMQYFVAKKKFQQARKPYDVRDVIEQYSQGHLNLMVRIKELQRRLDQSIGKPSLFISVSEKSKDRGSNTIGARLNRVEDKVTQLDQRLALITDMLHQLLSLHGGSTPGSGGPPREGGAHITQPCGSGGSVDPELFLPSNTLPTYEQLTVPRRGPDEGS
Chain of Potassium voltage-gated channel subfamily E member 1 (Homo sapiens) + Potassium voltage-gated channel subfamily KQT member 1 (Homo sapiens) (P51787 whole entry, looked up): as the sequence (P51787 whole entry, looked up) above

**Q.** For `Cc1nn(-c2cc(C(F)(F)F)ccc2Cl)c2nc(C(Cl)(Cl)Cl)[nH]c(=O)c12`, which outcome [1] is on record?
**A.** inactive

**Q.** How did the outcome [1] turn out when `COc1cc(NC(=O)CSc2ncnc3sc4c(c23)CCC(C)C4)c(C(=O)O)cc1OC` (stereo not given) was run?
**A.** inactive

**Q.** For `Cc1ccc2c(c1)C1CN(C)CCC1N2C(=S)NC(=O)c1ccc(Br)cc1` (stereo not given), which outcome [1] is on record?
**A.** inactive

**Q.** `COc1ccc(NS(=O)(=O)c2ccc3ccccc3c2)c2ncccc12` was tested. Which outcome [1] did it give?
**A.** inactive

**Q.** With `CN(C)CCCN(C(=O)CCc1ccccc1)c1nc2ccc(F)cc2s1` as the compound, how does the outcome [1] read?
**A.** inactive

**Q.** Which results are given for `CCN(CC)c1ncnc2sc3c(c12)CCC3`?
**A.** outcome [1]: inactive; outcome [2]: inactive

**Q.** With `O=C1C=CC(=O)N1CCNc1ncc(C(F)(F)F)cc1Cl` as the compound, how does the outcome [1] read?
**A.** inactive

**Q.** And the outcome [2]?
**A.** inactive

**Q.** Which results are given for `O=C(O)CCCN1C(=O)/C(=C\c2ccc(-c3nc4ccccc4s3)o2)SC1=S`?
**A.** outcome [1]: inactive; outcome [2]: inactive

**Q.** `Cc1cc(C)c2c(=O)n(CC(=O)Nc3cccc(Cl)c3C)sc2n1` was tested. Which outcome [1] did it give?
**A.** inactive

**Q.** For `CC(C)NS(=O)(=O)c1ccc(NC(=O)C(C)Oc2ccc(C(=O)c3ccccc3)cc2)cc1` (stereo not given), which outcome [1] is on record?
**A.** inactive

**Q.** What about the outcome [2] of the same compound?
**A.** inactive

**Q.** Which outcome [1] does the source give for `COc1cc(C2(c3ccc(O)c(OC)c3)C(=O)Nc3c(C)cc(Br)cc32)ccc1O` here?
**A.** inactive
